These results are taken from ChEMBL document CHEMBL1155077, “Kinesin spindle protein (KSP) inhibitors. 9. Discovery of (2S)-4-(2,5-difluorophenyl)-n-[(3R,4S)-3-fluoro-1-methylpiperidin-4-yl]-2-(hydroxymethyl)-N-methyl-2-phenyl-2,5-dihydro-1H-pyrrole-1-carboxamide (MK-0731) for the treatment of taxane-refractory cancer” (J Med Chem, 2008).

Activity calls are given as the source filed them.

Data set [1] can be described thus: Inhibition of tubulin polymerization at 20 uM. The gist of the method:
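Tubulin at 2.5 mg/mL with 0.5 mM GTP in 80 mM K-PIPES pH 6.8, 1 mM MgCl2, 1 mM EGTA; compound at 20 µM final from DMSO; 37 °C. Light scattering read at 320 and 340 nm every 30 s for 75 min, with paclitaxel and colchicine (20 µM) controls.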

The nature of data set [2]: Inhibition of human KSP in presence of 30% mouse serum. Summed up: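 KSP ATPase assay as the primary one (0.25 nM KSP motor domain, microtubules, 1 mM ATP, pH 6.8, 3 h at RT, quinaldine red phosphate read-out), run with 30% mouse serum dialysed against reaction buffer (12-14 kDa cutoff). Mean of at least 3 experiments unless noted.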
Data set [3] is described as follows: Induction of apoptosis in human […] cells assessed as caspase 3 activation after 48 hrs by fluorescent assay. The data set is classed as functional, cell-based. The gist of the method:
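A2780 cells seeded 20 000/well, grown overnight, then treated in triplicate 48 h with vehicle or compound, 300 to 0.415 nM (7-point, 3-fold series), 0.1% DMSO final.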

The nature of data set [4]: Aqueous solubility at pH 4.3. The settings on record: aqueous solution. The class given is physicochemical.
Data set [5] can be described thus: Clearance in rat at 1 mg/kg, iv. The arrangement: dose 1 mg/kg, route intravenous. The data set is classed as ADME, organism-based. The settings on record: in vivo.
Data set [6] can be described thus: Half life in rat at 1 mg/kg, iv. The class given is ADME, organism-based. The arrangement: dose 1 mg/kg, route intravenous. The settings on record: in vivo.

As to `CN1CC[C@H](N(C)C(=O)N2CC(c3cc(F)ccc3F)=C[C@@]2(CO)c2ccccc2)[C@H](F)C1`, in data set [1], the outcome was inactive. Besides, the IC50 in data set [2] came to 29.1 nM. Also, the EC50 in data set [3] worked out at 2.7 nM. Also, the solubility in data set [4] was above 50 mg/mL. Besides, the clearance in data set [5] was determined as 66.7 mL/min/kg. Also, the half-life in data set [6] is 1 h.
